# Measurements as given in ChEMBL document CHEMBL1147739, “Identification of the key residue of calcitonin gene related peptide (CGRP) 27-37 to obtain antagonists with picomolar affinity at the CGRP receptor” (J Med Chem, 2006).
# *1 amine or outer side, *2 acyl side, *3 side chain or, on linkers, in order; H or OH if unused. Where a SMILES comes first, the peptide text is derived from it. [ ]: non-standard residue; d: D form. X2 = COC(=O)[C@@H]1[C@@H](N[*:1])[C@H]1C(=O)[*:2]; X1 = COC(=O)[C@H]1[C@H](N[*:1])[C@@H]1C(=O)[*:2]
# Experiments:
# [1] = biological target: T1, Calcitonin-gene-related peptide receptor, CALCRL/RAMP1 (Homo sapiens, UniProt O60894+Q16602); test: Displacement of [3H-propionyl-K24] from halphaCGRP expressed in human neuroblastoma SK-N-MC cells; type: cell-based
# T1 sequence (O60894 whole entry): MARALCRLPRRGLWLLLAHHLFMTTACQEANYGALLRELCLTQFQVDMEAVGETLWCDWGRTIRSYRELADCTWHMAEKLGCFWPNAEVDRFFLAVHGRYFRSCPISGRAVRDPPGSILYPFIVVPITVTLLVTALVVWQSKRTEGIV
# T1 sequence (Q16602 whole entry): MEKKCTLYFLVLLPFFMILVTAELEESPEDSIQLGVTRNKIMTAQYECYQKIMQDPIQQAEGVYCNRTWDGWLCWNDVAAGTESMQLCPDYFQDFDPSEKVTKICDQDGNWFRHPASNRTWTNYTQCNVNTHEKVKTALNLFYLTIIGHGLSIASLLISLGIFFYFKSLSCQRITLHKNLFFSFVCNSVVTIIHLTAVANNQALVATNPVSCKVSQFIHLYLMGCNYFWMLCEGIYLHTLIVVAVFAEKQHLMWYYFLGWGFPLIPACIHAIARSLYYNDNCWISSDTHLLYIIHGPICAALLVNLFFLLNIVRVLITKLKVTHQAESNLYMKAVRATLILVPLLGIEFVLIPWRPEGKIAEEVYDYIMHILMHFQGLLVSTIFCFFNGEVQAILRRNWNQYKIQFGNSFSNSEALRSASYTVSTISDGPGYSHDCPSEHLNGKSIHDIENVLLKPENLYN
# In short: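 Whole SK-N-MC cells, 3 million/mL in Tris pH 7.4 buffer with NaCl, MgCl2, Pefabloc and 1% BSA. Incubated 90 min at room temperature with 1 nM [3H-propionyl-K24]-hRCGRP 8-37 and competitor (10-5-10-14 M). Separated by centrifugation with a cold wash, then β-counted. IC50 by nonlinear regression, converted to Ki by Cheng-Prusoff with tracer KD. Three experiments in triplicate.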
# [2] = biological target: T1, Calcitonin-gene-related peptide receptor, CALCRL/RAMP1; test: Antagonist activity on halphaCGRP-induced cAMP accumulation at human neuroblastoma SK-N-MC cells; type: functional, cell-based; details: read-out: pA2 (converted)
# In short: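 SK-N-MC cells detached with PBS-EDTA, washed in HEPES/glucose Hank's, ~2 million cells/mL in buffer with 1 mM IBMX and 1% BSA. Preincubated 15 min at 37 °C, then 15 min with hRCGRP (10-5-10-12 M) alone or with fixed antagonist (10 or 100 nM). cAMP extracted with HCl, AlphaScreen read-out. Agonist EC50 shifts gave concentration ratios, and apparent pA2 = log((CR-1)/[B]). Three experiments in triplicate.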
# [3] = biological target: T1, Calcitonin-gene-related peptide receptor, CALCRL/RAMP1; test: Displacement of [125I-Tyr10] from halphaCGRP expressed in human neuroblastoma SK-N-MC cells; type: cell-based
Compound,Ki [1],Kb [2],Ki [3]
CC(C)[C@H](NC(=O)[C@H](CC(=O)O)NC(=O)[C@@H](NC(=O)[C@@H]1CCCCN1C(=O)[C@@H](NC(=O)[C@@H](N)Cc1ccccc1)C(C)C)[C@@H](C)O)C(=O)NCC(=O)N1CCC[C@H]1C(=O)N[C@@H](Cc1ccccc1)C(=O)N[C@@H](C)C(=O)N[C@@H](Cc1ccccc1)C(=O)O,> 10000 nM,,
CC(C)[C@H](NC(=O)[C@H](CC(=O)O)NC(=O)[C@@H](NC(=O)[C@@H]1Cc2ccccc2CN1C(=O)[C@@H](NC(=O)[C@@H](N)Cc1ccccc1)C(C)C)[C@@H](C)O)C(=O)NCC(=O)N1CCC[C@H]1C(=O)N[C@@H](Cc1ccccc1)C(=O)N[C@@H](C)C(=O)N[C@@H](Cc1ccccc1)C(=O)O,0.02 nM,6.31 nM,
CC(C)[C@H](NC(=O)[C@H](CC(=O)O)NC(=O)[C@@H](NC(=O)[C@@H]1C[C@@H](O)CN1C(=O)[C@@H](NC(=O)[C@@H](N)Cc1ccccc1)C(C)C)[C@@H](C)O)C(=O)NCC(=O)N1CCC[C@H]1C(=O)N[C@@H](Cc1ccccc1)C(=O)N[C@@H](C)C(=O)N[C@@H](Cc1ccccc1)C(=O)O,0.006 nM,31.6 nM,
CC(C)[C@H](NC(=O)[C@H](CC(=O)O)NC(=O)[C@@H](NC(=O)[C@@H]1CCCN1C(=O)[C@@H](NC(=O)[C@@H](N)Cc1ccccc1)C(C)C)[C@@H](C)O)C(=O)NCC(=O)N1CCC[C@H]1C(=O)N[C@@H](Cc1ccccc1)C(=O)N[C@@H](C)C(=O)N[C@@H](Cc1ccccc1)C(=O)O,0.02 nM,,14 nM
COC(=O)[C@@H]1[C@@H](NC(=O)[C@@H](NC(=O)[C@@H](N)Cc2ccccc2)C(C)C)[C@H]1C(=O)N[C@H](C(=O)N[C@@H](CC(=O)O)C(=O)N[C@H](C(=O)NCC(=O)N1CCC[C@H]1C(=O)N[C@@H](Cc1ccccc1)C(=O)N[C@@H](C)C(=O)N[C@@H](Cc1ccccc1)C(=O)O)C(C)C)[C@@H](C)O,> 10000 nM,,
CC(C)[C@H](NC(=O)[C@H](CC(=O)O)NC(=O)[C@@H](NC(=O)C(C)(C)NC(=O)[C@@H](NC(=O)[C@@H](N)Cc1ccccc1)C(C)C)[C@@H](C)O)C(=O)NCC(=O)N1CCC[C@H]1C(=O)N[C@@H](Cc1ccccc1)C(=O)N[C@@H](C)C(=O)N[C@@H](Cc1ccccc1)C(=O)O,0.002 nM,10 nM,
COC(=O)[C@H]1[C@H](NC(=O)[C@@H](NC(=O)[C@@H](N)Cc2ccccc2)C(C)C)[C@@H]1C(=O)N[C@H](C(=O)N[C@@H](CC(=O)O)C(=O)N[C@H](C(=O)NCC(=O)N1CCC[C@H]1C(=O)N[C@@H](Cc1ccccc1)C(=O)N[C@@H](C)C(=O)N[C@@H](Cc1ccccc1)C(=O)O)C(C)C)[C@@H](C)O,0.7 nM,,
COC(=O)[C@H]1[C@H](NC(=O)CNC(=O)[C@@H](NC(=O)[C@H](CC(=O)O)NC(=O)[C@@H](NC(=O)[C@@H]2CCCN2C(=O)[C@@H](NC(=O)[C@@H](N)Cc2ccccc2)C(C)C)[C@@H](C)O)C(C)C)[C@@H]1C(=O)N[C@@H](Cc1ccccc1)C(=O)N[C@@H](C)C(=O)N[C@@H](Cc1ccccc1)C(=O)O (H-FVPTDVG[X1]FAF-OH),> 10000 nM,,
COC(=O)[C@@H]1[C@@H](NC(=O)CNC(=O)[C@@H](NC(=O)[C@H](CC(=O)O)NC(=O)[C@@H](NC(=O)[C@@H]2CCCN2C(=O)[C@@H](NC(=O)[C@@H](N)Cc2ccccc2)C(C)C)[C@@H](C)O)C(C)C)[C@H]1C(=O)N[C@@H](Cc1ccccc1)C(=O)N[C@@H](C)C(=O)N[C@@H](Cc1ccccc1)C(=O)O (H-FVPTDVG[X2]FAF-OH),> 10000 nM,,
COC(=O)[C@H]1[C@H](NC(=O)CNC(=O)[C@@H](NC(=O)[C@H](CC(N)=O)NC(=O)[C@@H](NC(=O)[C@@H]2CCCN2C(=O)[C@@H](NC(=O)[C@@H](N)Cc2ccccc2)C(C)C)[C@@H](C)O)C(C)C)[C@@H]1C(=O)N[C@@H](Cc1ccccc1)C(=O)N[C@@H](C)C(=O)N[C@@H](Cc1ccccc1)C(=O)O (H-FVPTNVG[X1]FAF-OH),> 10000 nM,,
COC(=O)[C@@H]1[C@@H](NC(=O)CNC(=O)[C@@H](NC(=O)[C@H](CC(N)=O)NC(=O)[C@@H](NC(=O)[C@@H]2CCCN2C(=O)[C@@H](NC(=O)[C@@H](N)Cc2ccccc2)C(C)C)[C@@H](C)O)C(C)C)[C@H]1C(=O)N[C@@H](Cc1ccccc1)C(=O)N[C@@H](C)C(=O)N[C@@H](Cc1ccccc1)C(=O)O (H-FVPTNVG[X2]FAF-OH),> 10000 nM,,
H-FVATDVGPFAF-OH,8.4 nM,25.1 nM,
H-FVPTDVGAFAF-OH,13.6 nM,,76.8 nM
